Test results published in ChEMBL document CHEMBL3407426, “Synthesis and biological evaluations of novel endomorphin analogues containing α-hydroxy-β-phenylalanine (AHPBA) displaying mixed μ/δ opioid receptor agonist and δ opioid receptor antagonist activities” (Eur J Med Chem, 2015).
Where a SMILES comes first, the peptide text is derived from it. [ ]: non-standard residue; d: D form. ξ: configuration not given here. Dmt = Cc1cc(O)cc(C)c1C[C@H](N)C(=O)O; ξTiq(1-COOH) = O=C(O)C1NCCc2ccccc21; β3hF = N[C@H](CC(=O)O)Cc1ccccc1

Test system: not listed separately
Test: Half life in rat brain homogenate at 10 uM
Assay type: ADME, tissue-based
Procedure, shortened: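 Peptide at a final 10 µM in rat brain homogenate (protein 21.2 mg/mL), incubated at 37 °C. Aliquots quenched in acetonitrile with internal standard in triplicate, centrifuged, and analysed by LC-MS/MS in MRM mode. Half-life from pseudo-first-order loss of the analyte/internal-standard ratio; mean of at least three experiments ± SEM.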

SMILES | half-life at 10 µM
NC(=O)[C@@H](O)[C@H](Cc1ccccc1)NC(=O)[C@H](Cc1ccccc1)NC(=O)[C@@H]1CCCN1C(=O)[C@@H](N)Cc1ccc(O)cc1 | 2.3 min
NC(=O)[C@@H](O)[C@H](Cc1ccccc1)NC(=O)[C@H](Cc1c[nH]c2ccccc12)NC(=O)[C@@H]1CCCN1C(=O)[C@@H](N)Cc1ccc(O)cc1 | 3.57 min
NC(=O)[C@H](Cc1ccccc1)NC(=O)[C@H](O)[C@H](Cc1ccccc1)NC(=O)[C@@H]1CCCN1C(=O)[C@@H](N)Cc1ccc(O)cc1 | 6.52 min
Cc1cc(O)cc(C)c1C[C@H](N)C(=O)N1CCc2ccccc2C1C(=O)N[C@@H](Cc1ccccc1)C(=O)N[C@H](CC(N)=O)Cc1ccccc1 (stereo partly drawn) (H-[Dmt][ξTiq(1-COOH)]F[β3hF]-NH2) | 28.9 min
Cc1cc(O)cc(C)c1C[C@H](N)C(=O)N1CCc2ccccc2C1C(=O)N[C@@H](Cc1c[nH]c2ccccc12)C(=O)N[C@H](CC(N)=O)Cc1ccccc1 (stereo partly drawn) (H-[Dmt][ξTiq(1-COOH)]W[β3hF]-NH2) | > 120 min

Test system: not listed separately
Test: Selectivity ratio of Ki for guinea pig cortex/cerebella kappa opioid receptor to Ki for rat cortex delta opioid receptor
Procedure, shortened: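 Ki ratio (KOR/DOR), from Ki values that are means of two experiments. KOR: guinea pig cortex and cerebellum membranes in 50 mM Tris pH 7.4 with 10 mM MgCl2; 2 nM [3H]U69,593; 2 h at 25 °C; unlabeled U50,488 defines the curve and nonspecific binding. Filtration on GF/B.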

SMILES | Ratio Ki
Cc1cc(O)cc(C)c1C[C@H](N)C(=O)N1CCc2ccccc2C1C(=O)N[C@@H](Cc1ccccc1)C(=O)N[C@H](CC(N)=O)Cc1ccccc1 (stereo partly drawn) (H-[Dmt][ξTiq(1-COOH)]F[β3hF]-NH2) | 30

Target: Delta-type opioid receptor (Rattus norvegicus, UniProt P33533)
Test: Displacement of [3H]DPDPE from rat cortex delta opioid receptor after 2.5 hrs by liquid scintillation counting analysis

Sequence of Delta-type opioid receptor (P33533 whole entry): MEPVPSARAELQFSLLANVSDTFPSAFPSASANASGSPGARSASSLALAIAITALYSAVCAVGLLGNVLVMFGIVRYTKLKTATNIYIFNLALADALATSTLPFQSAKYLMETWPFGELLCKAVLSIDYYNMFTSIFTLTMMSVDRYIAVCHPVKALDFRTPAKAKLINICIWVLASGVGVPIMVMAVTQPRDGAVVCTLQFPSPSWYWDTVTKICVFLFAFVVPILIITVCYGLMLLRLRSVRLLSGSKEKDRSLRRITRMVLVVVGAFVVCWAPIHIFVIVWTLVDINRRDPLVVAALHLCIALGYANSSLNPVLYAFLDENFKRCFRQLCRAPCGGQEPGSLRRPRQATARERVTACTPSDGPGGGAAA

SMILES | Ki
NC(=O)[C@H](O)[C@H](Cc1ccccc1)NC(=O)[C@H](Cc1c[nH]c2ccccc12)NC(=O)[C@@H]1CCCN1C(=O)[C@@H](N)Cc1ccc(O)cc1 | 453 nM
NC(=O)[C@@H](O)[C@H](Cc1ccccc1)NC(=O)[C@H](Cc1c[nH]c2ccccc12)NC(=O)[C@@H]1CCCN1C(=O)[C@@H](N)Cc1ccc(O)cc1 | 508 nM
NC(=O)[C@H](Cc1ccccc1)NC(=O)[C@H](O)[C@H](Cc1ccccc1)NC(=O)[C@@H]1CCCN1C(=O)[C@@H](N)Cc1ccc(O)cc1 | 3290 nM
NC(=O)[C@H](O)[C@@H](Cc1ccccc1)NC(=O)[C@H](Cc1c[nH]c2ccccc12)NC(=O)[C@@H]1CCCN1C(=O)[C@@H](N)Cc1ccc(O)cc1 | 441 nM
Cc1cc(O)cc(C)c1C[C@H](N)C(=O)N1CCc2ccccc2C1C(=O)N[C@@H](Cc1ccccc1)C(=O)N[C@H](CC(N)=O)Cc1ccccc1 (stereo partly drawn) (H-[Dmt][ξTiq(1-COOH)]F[β3hF]-NH2) | 1 nM
Cc1cc(O)cc(C)c1C[C@H](N)C(=O)N1CCc2ccccc2C1C(=O)N[C@@H](Cc1c[nH]c2ccccc12)C(=O)N[C@H](CC(N)=O)Cc1ccccc1 (stereo partly drawn) (H-[Dmt][ξTiq(1-COOH)]W[β3hF]-NH2) | 1 nM

Target: Mu-type opioid receptor (Rattus norvegicus, UniProt P33535)
Test: Displacement of [3H]DAMGO from rat cortex mu opioid receptor after 30 mins by liquid scintillation counting analysis
Procedure, shortened: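 Rat cortex membranes prepared in 50 mM Tris pH 7.4, spun 16,500 rpm for 10 min, and incubated 30 min at 37 °C. Competition against [³H]DAMGO. Assay ended by filtration on BSA-soaked GF/B filters. Ki values are means of two experiments.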

Sequence of Mu-type opioid receptor (P33535 whole entry): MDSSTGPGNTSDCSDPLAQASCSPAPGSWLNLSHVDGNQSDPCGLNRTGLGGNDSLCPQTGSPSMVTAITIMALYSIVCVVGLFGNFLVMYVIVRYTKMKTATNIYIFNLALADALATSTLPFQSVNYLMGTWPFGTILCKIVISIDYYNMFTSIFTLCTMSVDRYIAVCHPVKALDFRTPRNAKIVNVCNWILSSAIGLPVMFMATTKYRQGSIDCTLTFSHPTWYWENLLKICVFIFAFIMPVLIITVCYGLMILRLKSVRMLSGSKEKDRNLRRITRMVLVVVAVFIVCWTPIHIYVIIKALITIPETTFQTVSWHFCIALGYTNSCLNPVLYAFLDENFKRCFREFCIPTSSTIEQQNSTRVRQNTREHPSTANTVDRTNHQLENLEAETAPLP

SMILES | Ki
NC(=O)[C@H](O)[C@H](Cc1ccccc1)NC(=O)[C@H](Cc1c[nH]c2ccccc12)NC(=O)[C@@H]1CCCN1C(=O)[C@@H](N)Cc1ccc(O)cc1 | 25 nM
NC(=O)[C@@H](O)[C@H](Cc1ccccc1)NC(=O)[C@H](Cc1ccccc1)NC(=O)[C@@H]1CCCN1C(=O)[C@@H](N)Cc1ccc(O)cc1 | 17 nM
NC(=O)[C@@H](O)[C@H](Cc1ccccc1)NC(=O)[C@H](Cc1c[nH]c2ccccc12)NC(=O)[C@@H]1CCCN1C(=O)[C@@H](N)Cc1ccc(O)cc1 | 10 nM
NC(=O)[C@H](Cc1ccccc1)NC(=O)[C@H](O)[C@H](Cc1ccccc1)NC(=O)[C@@H]1CCCN1C(=O)[C@@H](N)Cc1ccc(O)cc1 | 9 nM
NC(=O)[C@H](O)[C@@H](Cc1ccccc1)NC(=O)[C@H](Cc1c[nH]c2ccccc12)NC(=O)[C@@H]1CCCN1C(=O)[C@@H](N)Cc1ccc(O)cc1 | 243 nM
Cc1cc(O)cc(C)c1C[C@H](N)C(=O)N1CCc2ccccc2C1C(=O)N[C@@H](Cc1ccccc1)C(=O)N[C@H](CC(N)=O)Cc1ccccc1 (stereo partly drawn) (H-[Dmt][ξTiq(1-COOH)]F[β3hF]-NH2) | 15 nM
Cc1cc(O)cc(C)c1C[C@H](N)C(=O)N1CCc2ccccc2C1C(=O)N[C@@H](Cc1c[nH]c2ccccc12)C(=O)N[C@H](CC(N)=O)Cc1ccccc1 (stereo partly drawn) (H-[Dmt][ξTiq(1-COOH)]W[β3hF]-NH2) | 14 nM

Species on record: Rattus norvegicus
Test: Selectivity ratio of Ki for rat cortex mu opioid receptor to Ki for rat cortex delta opioid receptor
Procedure, shortened: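 Ki ratio (MOR/DOR), from Ki values that are means of two experiments. MOR: rat cortex homogenized in 50 mM Tris pH 7.4, spun, preincubated 30 min at 37 °C, spun again, then resuspended with bovine serum; displacement of [3H]DAMGO. DOR: 2 nM [3H]DPDPE; 2.5 h at 25 °C; unlabeled DPDPE as competitor. Filtration on GF/B.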

SMILES | Ratio Ki
Cc1cc(O)cc(C)c1C[C@H](N)C(=O)N1CCc2ccccc2C1C(=O)N[C@@H](Cc1ccccc1)C(=O)N[C@H](CC(N)=O)Cc1ccccc1 (stereo partly drawn) (H-[Dmt][ξTiq(1-COOH)]F[β3hF]-NH2) | 15
